According to ChEMBL document CHEMBL1275515, “CYP56 (Dit2p) in Candida albicans: characterization and investigation of its role in growth and antifungal drug susceptibility” (Antimicrob Agents Chemother, 2008):
Converted amounts (≈) assume the structure as drawn.

Columns and labels:
Candida albicans [1] = experiment: Binding affinity to Candida albicans CYP56 assessed as dissociation constant for enzyme-substrate complex by spectrophotometry
Method in brief: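 His-tagged CYP56 expressed in E. coli BL21(DE3) and Ni2+-NTA purified; 2 μM enzyme in 0.1 M potassium phosphate (pH 7.4) with 20% glycerol. N-formyl tyrosine titrated from 26 to 253 μM, with spectra read at 320–470 nm until saturation. ΔA390-412 fitted to the Hill equation by nonlinear regression. A Hill plot gave ks (enzyme–substrate dissociation constant) and Hill number.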

Candida albicans [2] = experiment: Antimicrobial activity against Candida albicans YNM11 harboring cyp56delta::FRT/cyp56::FRT mutant gene by Etest method; type: functional
Candida albicans [3] = experiment: Antimicrobial activity against wild type Candida albicans SC5314 by Etest method; type: functional
Candida albicans [4] = experiment: Antimicrobial activity against Candida albicans YNM12 harboring cyp56delta::FRT/cyp56::FRT/RP10-CYP56 mutant gene by Etest method; type: functional
[5] = Binding affinity to Candida albicans CYP56 by spectrophotometry
Method in brief: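 His-tagged C. albicans CYP56 was expressed in E. coli BL21(DE3) and purified on Ni2+-NTA agarose, then used at 2 μM. Azole in DMSO was titrated stepwise (23–684 nM across the drugs), scanning 350–500 nm. Kd was taken from ΔA430-412 versus azole concentration by Levenberg-Marquardt nonlinear regression of the Hill equation.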

| SMILES | MIC80 (Candida albicans [3]) [µg/mL] | MIC80 (Candida albicans [2]) [µg/mL] | Kd [5] [nM] | also measured |
| --- | --- | --- | --- | --- |
| O=CN[C@@H](Cc1ccc(O)cc1)C(=O)O | – | – | – | Ks (Candida albicans [1]): 26 µM |
| C[C@@H]1[C@H](O)[C@@H](C)/C=C/C=C/C=C/C=C/C=C/C=C/C=C/[C@H](O[C@@H]2O[C@H](C)[C@@H](O)[C@H](N)[C@@H]2O)C[C@@H]2O[C@](O)(C[C@@H](O)C[C@@H](O)[C@H](O)CC[C@@H](O)C[C@@H](O)CC(=O)O[C@H]1C)C[C@H](O)[C@H]2C(=O)O [AMPHOTERICIN B] | – | – | – | MIC (Candida albicans [2]): 1 µg/mL (≈ 1.08 µM); MIC (Candida albicans [3]): 1 µg/mL (≈ 1.08 µM) |
| CC[C@H](C)C[C@H](C)CCCCCCCCC(=O)N[C@H]1C[C@@H](O)[C@@H](NCCN)NC(=O)[C@@H]2[C@@H](O)CCN2C(=O)[C@H]([C@H](O)CCN)NC(=O)[C@H]([C@H](O)[C@@H](O)c2ccc(O)cc2)NC(=O)[C@@H]2C[C@@H](O)CN2C(=O)[C@H]([C@@H](C)O)NC1=O [CASPOFUNGIN] | 0.015 (≈ 0.0137 µM) | – | – | MIC80 (Candida albicans [4]): 0.03 µg/mL (≈ 0.0274 µM) |
| OC(Cn1cncn1)(Cn1cncn1)c1ccc(F)cc1F [FLUCONAZOLE] | 0.06 (≈ 0.196 µM) | 0.06 (≈ 0.196 µM) | 230 | – |
| CCC(C)n1ncn(-c2ccc(N3CCN(c4ccc(OCC5COC(Cn6cncn6)(c6ccc(Cl)cc6Cl)O5)cc4)CC3)cc2)c1=O (configuration not stated) [ITRACONAZOLE] | – | – | 100 | – |
| C[C@@H](c1ncncc1F)[C@](O)(Cn1cncn1)c1ccc(F)cc1F [VORICONAZOLE] | 0.007 (≈ 0.02 µM) | 0.007 (≈ 0.02 µM) | 510 | – |
